Experimental data published in ChEMBL document CHEMBL1154055, “Synthesis and structure-activity relationships of N-(4-amino-2,6-diisopropylphenyl)-N'-(1,4-diarylpiperidine-4-yl)methylureas as anti-hyperlipidemic agents” (Bioorg Med Chem, 2009).
≈ marks a conversion by molar mass, not a printed value. Calls of active or inactive are those of the source. The rule behind the calls is not given here.

Assays:
[1] = biological target: T1, Sterol O-acyltransferase 1 (Rattus norvegicus, UniProt O70536); assay: Inhibition of ACAT in rat macrophages assessed as incorporation of extracellular [3H]-oleic acid-BSA complex into the intracellular cholesteryl ester after 24 hrs; type: cell-based
T1 sequence (O70536 whole entry): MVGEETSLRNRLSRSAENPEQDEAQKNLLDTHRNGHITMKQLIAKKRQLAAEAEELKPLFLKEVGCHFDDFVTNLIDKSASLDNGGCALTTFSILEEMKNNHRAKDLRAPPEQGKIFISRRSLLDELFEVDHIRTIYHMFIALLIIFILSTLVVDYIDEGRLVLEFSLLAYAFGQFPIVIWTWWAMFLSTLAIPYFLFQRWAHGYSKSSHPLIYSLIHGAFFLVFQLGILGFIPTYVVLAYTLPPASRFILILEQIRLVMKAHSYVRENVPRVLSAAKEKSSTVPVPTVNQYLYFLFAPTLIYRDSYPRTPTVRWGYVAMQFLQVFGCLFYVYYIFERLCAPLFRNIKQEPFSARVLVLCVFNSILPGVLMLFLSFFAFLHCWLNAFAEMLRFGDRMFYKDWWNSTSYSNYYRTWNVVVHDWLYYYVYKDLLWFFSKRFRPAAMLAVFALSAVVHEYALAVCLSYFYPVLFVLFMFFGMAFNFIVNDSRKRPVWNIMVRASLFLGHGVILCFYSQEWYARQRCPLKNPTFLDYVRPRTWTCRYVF
Summary of the method: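 Cells seeded at 2 × 10⁶ cells/mL/well, incubated 24 h at 37 °C (humidified, 5% CO₂) in medium containing liposomes, ³H-oleic acid–BSA complex and a range of compound concentrations. Protein measured by Lowry method.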

HepG2 [2] = assay: Up-regulation of LDL receptor expression in human HepG2 cells at 100 nM by immunoblot analysis; type: functional, cell-based
Summary of the method: (§1)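 HepG2 cells exposed to compound, lysed in 125 mM Tris–HCl pH 8.0, 2 mM CaCl₂, 1% Triton X-100 with protease inhibitor cocktail, then centrifuged. LDL receptor detected by immunoblot with mouse monoclonal anti-LDL-R antibody (clone IgG-C7).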

[3] = Solubility at pH 7.4; type: physicochemical; conditions: buffer
HepG2 [4] = assay: Up-regulation of LDL receptor expression in human HepG2 cells at 10 uM by immunoblot analysis; type: functional, cell-based; summary of the method: as §1

SMILES	IC50 [1] [nM]	Activity (HepG2 [2])	solubility [3] [µg/mL]	Activity (HepG2 [4])
CC(C)c1cc(C(C)C)c(CC(=O)NS(=O)(=O)Oc2c(C(C)C)cccc2C(C)C)c(C(C)C)c1 [AVASIMIBE]	479	inactive	–	–
CCCCn1c(=O)c(NC(=O)Nc2c(C(C)C)cc(N)cc2C(C)C)c(-c2cccc(OCCCO)c2)c2cccnc21	31	Active	10 (≈ 17.1 µM)	–
COc1cccc(C2(CNC(=O)Nc3c(C(C)C)cc(N)cc3C(C)C)CCN(c3ccccc3OC)CC2)c1	37	Active	–	–
COc1cccc(C2(CNC(=O)Nc3c(C(C)C)cc(N)cc3C(C)C)CCN(c3ccccc3)CC2)c1	40	–	–	inactive
COc1ccccc1N1CCC(CNC(=O)Nc2c(C(C)C)cc(N)cc2C(C)C)(c2cccc(O)c2)CC1	797	inactive	–	–
COc1cccc(C2(CNC(=O)Nc3c(C(C)C)cccc3C(C)C)CCN(c3ccccc3)CC2)c1	–	–	–	inactive
COc1cccc(C2(CNC(=O)Nc3c(C(C)C)cc(N)cc3C(C)C)CCN(c3cccnc3)CC2)c1	466	–	–	–
COc1cccc(C2(CNC(=O)Nc3c(C(C)C)cc(N)cc3C(C)C)CCN(c3ccccc3O)CC2)c1	–	inactive	–	–
COc1cccc(C2(CNC(=O)Nc3c(C(C)C)cc(N)cc3C(C)C)CCN(c3ccccc3OCCCN)CC2)c1.Cl	195	Active	32	–
COc1cccc(C2(CNC(=O)Nc3c(C(C)C)cc(N)cc3C(C)C)CCN(c3ccccc3OC(C)C)CC2)c1	37	Active	–	–
COc1ccccc1N1CCC(CNC(=O)Nc2c(C(C)C)cc(N)cc2C(C)C)(c2ccccc2)CC1	82	inactive	–	–
COc1ccccc1N1CCC(CNC(=O)Nc2c(C(C)C)cc(N)cc2C(C)C)(c2cccc(OCCCO)c2)CC1	62	Active	–	–
COc1ccc(N2CCC(CNC(=O)Nc3c(C(C)C)cc(N)cc3C(C)C)(c3cccc(OC)c3)CC2)cc1	142	inactive	–	–
COc1cccc(N2CCC(CNC(=O)Nc3c(C(C)C)cc(N)cc3C(C)C)(c3cccc(OC)c3)CC2)c1	48	inactive	–	–
CCCCOc1ccccc1N1CCC(CNC(=O)Nc2c(C(C)C)cc(N)cc2C(C)C)(c2cccc(OC)c2)CC1	32	Active	0.3 (≈ 0.511 µM)	–
COc1cccc(C2(CNC(=O)Nc3c(C(C)C)cc(N)cc3C(C)C)CCN(c3ccccc3OCCCO)CC2)c1.Cl.Cl	18	Active	22	–
COc1cccc(C2(CNC(=O)Nc3c(C(C)C)cc(N)cc3C(C)C)CCN(c3ncccc3OCCCO)CC2)c1	4	–	–	–
COc1cccc(C2(CNC(=O)Nc3c(C(C)C)cc(N)cc3C(C)C)CCN(c3ccccc3OCCCN(C)C)CC2)c1.Cl	239	–	> 250	–
COc1cccc(C2(CNC(=O)Nc3c(C(C)C)cc(N)cc3C(C)C)CCN(c3ncccc3OC)CC2)c1	6	–	–	–
COc1cccc(C2(CNC(=O)Nc3c(C(C)C)cc(N)cc3C(C)C)CCN(c3ccccc3OCCO)CC2)c1	96	Active	–	–
COc1cccc(C2(CNC(=O)Nc3c(C(C)C)cc(N)cc3C(C)C)CCN(c3ccncc3)CC2)c1	> 1000	–	–	–
COc1cccc(C2(CNC(=O)Nc3c(C(C)C)cc(N)cc3C(C)C)CCN(c3ccccc3OC(F)(F)F)CC2)c1	68	Active	–	–
COc1cccc(C2(CNC(=O)Nc3c(C(C)C)cc(N)cc3C(C)C)CCN(c3ccccn3)CC2)c1	32	–	–	–
COc1cccc(C2(CNC(=O)Nc3c(C(C)C)cc(N)cc3C(C)C)CCN(c3ccccc3OCC(F)(F)F)CC2)c1	48	Active	–	–
